Data taken from ChEMBL document CHEMBL2331220, “Benzimidazole clubbed with triazolo-thiadiazoles and triazolo-thiadiazines: new anticancer agents” (2013).

Key:
Type in all cases: functional
SK-OV-3 = assay: Cytotoxicity against human SKOV3 cells after 48 hrs by SRB assay; conditions: SK-OV-3, 48 h
Summary of the method: (§1)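 NCI 60-line five-dose screen: cells plated, held 24 h at 37 °C, 5% CO₂ before treatment, with a TCA-fixed time-zero plate. Five final concentrations (0.01–100 µM, 10-fold dilutions) for 48 h. Cells fixed with cold TCA (10% final) and stained with 0.4% SRB in 1% acetic acid. Dye dissolved in 10 mM Tris and read at 515 nm. GI₅₀, TGI and LC₅₀ taken from percent-growth curves.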

Malme-3M = assay: Cytotoxicity against human MALME-3M cells after 48 hrs by SRB assay
Summary of the method: (§2)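 NCI 60-line five-dose screen. Cells were preincubated 24 h at 37 °C under 5% CO2 and 100% humidity, and time-zero plates were TCA-fixed when compound was added. Five 10-fold concentrations (0.01–100) were tested for 48 h. Cells were fixed with cold TCA (final 10%, 60 min, 4 °C), stained with 0.4% SRB for 10 min, and read at 515 nm. GI50, TGI and LC50 came from growth-percentage formulas, with out-of-range values given as > or <.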

UACC-257 = assay: Cytotoxicity against human UACC257 cells after 48 hrs by SRB assay; conditions: UACC-257, 48 h; summary of the method: as §1
SF-295 = assay: Cytotoxicity against human SF295 cells after 48 hrs by SRB assay; conditions: SF-295, 48 h; summary of the method: as §2
OVCAR-3 = assay: Cytotoxicity against human OVCAR3 cells after 48 hrs by SRB assay; conditions: OVCAR-3, 48 h; summary of the method: as §2
NCI-H23 = assay: Cytotoxicity against human NCI-H23 cells after 48 hrs by SRB assay; conditions: NCI-H23, 48 h; summary of the method: as §2
786-0 = assay: Cytotoxicity against human 786-0 cells after 48 hrs by SRB assay; conditions: 786-0, 48 h; summary of the method: as §2
MOLT-4 = assay: Cytotoxicity against human MOLT4 cells after 48 hrs by SRB assay; conditions: MOLT-4, 48 h; summary of the method: as §2
SK-MEL-2 = assay: Cytotoxicity against human SK-MEL-2 cells after 48 hrs by SRB assay; conditions: SK-MEL-2, 48 h; summary of the method: as §2
UACC-62 = assay: Cytotoxicity against human UACC62 cells after 48 hrs by SRB assay; conditions: UACC-62, 48 h; summary of the method: as §1
ACHN = assay: Cytotoxicity against human ACHN cells after 48 hrs by SRB assay; summary of the method: as §2
NCI-H226 = assay: Cytotoxicity against human NCI-H226 cells after 48 hrs by SRB assay; conditions: NCI-H226, 48 h; summary of the method: as §2
IGROV-1 [1] = assay: Growth inhibition of human IGROV1 cells at 10 uM after 48 hrs by SRB assay relative to control; conditions: IGROV-1, 48 h, read-out: GI
Summary of the method: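 NCI single-dose primary screen: compound added at 1 × 10⁻⁵ M, cultures incubated 48 h. Protein stained with sulforhodamine B. Result given as percent growth of treated cells relative to untreated controls, where negative values mean cell kill.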

HL-60(TB) = assay: Cytotoxicity against human HL-60(TB) cells after 48 hrs by SRB assay; conditions: HL-60, 48 h
Summary of the method: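 NCI five-dose screen: cells preincubated 24 h at 37 °C, 5% CO₂, with time-zero plates TCA-fixed. Five 10-fold dilutions (0.01–100) were added and cells incubated for 48 h, then fixed in 10% TCA for 60 min at 4 °C. Staining used 0.4% SRB in 1% acetic acid, solubilised in 10 mM Tris, with A515 read. GI₅₀, TGI and LC₅₀ were derived from Tz, control and test absorbances.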

IGROV-1 [2] = assay: Cytotoxicity against human IGROV1 cells after 48 hrs by SRB assay; conditions: IGROV-1, 48 h; summary of the method: as §2
M14 = assay: Cytotoxicity against human M14 cells after 48 hrs by SRB assay; conditions: M14, 48 h; summary of the method: as §2
PC-3 = assay: Cytotoxicity against human PC3 cells after 48 hrs by SRB assay; conditions: PC-3, 48 h; summary of the method: as §2
CCRF-CEM = assay: Cytotoxicity against human CCRF-CEM cells after 48 hrs by SRB assay; summary of the method: as §2
[3] = read-out: LC50 (the source's name)
[4] = read-out: pLC50 (the source's name) (converted)

Work on `O=C(CCc1nnc2sc(-c3ccc(Cl)cc3Cl)nn12)c1nc2ccccc2[nH]1` yielded a GI50 (SK-OV-3; read-out: GI50) of 1.86 µM, an LC50 (SK-OV-3; read-out: LC50) of 7.28 µM and a TGI (SK-OV-3; read-out: TGI) of 3.68 µM. For the same compound, the GI50 (SK-OV-3; read-out: pGI50 (converted)) was 1.86 µM, the LC50 (SK-OV-3; read-out: pLC50 (converted)) was 7.24 µM and the TGI (SK-OV-3; read-out: pTGI (converted)) was 3.72 µM. The GI50 (Malme-3M; read-out: GI50) was 0.762 µM, the TGI (Malme-3M; read-out: TGI) was 2.94 µM and the GI50 (Malme-3M; read-out: pGI50 (converted)) was 0.759 µM. It also gave a TGI (Malme-3M; read-out: pTGI (converted)) of 2.95 µM, a GI50 (UACC-257; read-out: GI50) of 2.1 µM and an LC50 (UACC-257; read-out: LC50) of 22.5 µM. For the same compound, the TGI (UACC-257; read-out: TGI) was 5.01 µM, the GI50 (UACC-257; read-out: pGI50 (converted)) was 2.09 µM and the LC50 (UACC-257; read-out: pLC50 (converted)) was 22.4 µM. It also gave a TGI (UACC-257; read-out: pTGI (converted)) of 5.01 µM, a GI50 (SF-295; read-out: GI50) of 1.03 µM and a TGI (SF-295; read-out: TGI) of 2.73 µM. The GI50 (SF-295; read-out: pGI50 (converted)) was 1.02 µM, the TGI (SF-295; read-out: pTGI (converted)) was 2.75 µM and the GI50 (OVCAR-3; read-out: GI50) was 0.514 µM. It also gave an LC50 (OVCAR-3; read-out: LC50) of 4.6 µM, a TGI (OVCAR-3; read-out: TGI) of 1.8 µM and a GI50 (OVCAR-3; read-out: pGI50 (converted)) of 0.513 µM. It also gave an LC50 (OVCAR-3; read-out: pLC50 (converted)) of 4.57 µM, a TGI (OVCAR-3; read-out: pTGI (converted)) of 1.82 µM and a GI50 (NCI-H23; read-out: GI50) of 0.719 µM. It also gave a TGI (NCI-H23; read-out: TGI) of 2.48 µM, a GI50 (NCI-H23; read-out: pGI50 (converted)) of 0.724 µM and a TGI (NCI-H23; read-out: pTGI (converted)) of 2.45 µM. The GI50 (786-0; read-out: GI50) was 1.59 µM, the LC50 (786-0; read-out: LC50) was 5.92 µM and the TGI (786-0; read-out: TGI) was 3.06 µM. For the same compound, the GI50 (786-0; read-out: pGI50 (converted)) was 1.58 µM, the LC50 (786-0; read-out: pLC50 (converted)) was 5.89 µM and the TGI (786-0; read-out: pTGI (converted)) was 3.09 µM. The GI50 (MOLT-4; read-out: GI50) was 0.282 µM, the CC50 (MOLT-4; [3]) was greater than 100 µM and the TGI (MOLT-4; read-out: TGI) was greater than 100 µM. It also gave a GI50 (MOLT-4; read-out: pGI50 (converted)) of 0.282 µM, a CC50 (MOLT-4; [4]) greater than 100 µM and a TGI (MOLT-4; read-out: pTGI) greater than 100 µM. It also gave a GI50 (SK-MEL-2; read-out: GI50) of 1.76 µM, a CC50 (SK-MEL-2; [3]) greater than 100 µM and a TGI (SK-MEL-2; read-out: TGI) of 6.67 µM. For the same compound, the GI50 (SK-MEL-2; read-out: pGI50 (converted)) was 1.78 µM, the CC50 (SK-MEL-2; [4]) was greater than 100 µM and the TGI (SK-MEL-2; read-out: pTGI (converted)) was 6.61 µM. The GI50 (UACC-62; read-out: GI50) was 1.06 µM, the LC50 (concentration giving 50% net cell kill) (UACC-62; read-out: LC50) was 5.61 µM and the TGI (UACC-62; read-out: TGI) was 2.44 µM. The GI50 (UACC-62; read-out: pGI50 (converted)) was 1.07 µM, the LC50 (concentration giving 50% net cell kill) (UACC-62; read-out: pLC50 (converted)) was 5.62 µM and the TGI (UACC-62; read-out: pTGI (converted)) was 2.45 µM. For the same compound, the GI50 (ACHN; read-out: GI50) was 0.339 µM, the LC50 (50% lethal concentration) (ACHN; read-out: LC50) was 4.67 µM and the TGI (ACHN; read-out: TGI) was 1.35 µM. For the same compound, the GI50 (ACHN; read-out: pGI50 (converted)) was 0.339 µM, the LC50 (50% lethal concentration) (ACHN; read-out: pLC50 (converted)) was 4.68 µM and the TGI (ACHN; read-out: pTGI (converted)) was 1.35 µM. It also gave a GI50 (NCI-H226; read-out: GI50) of 0.244 µM, a CC50 (NCI-H226; [3]) of 2.59 µM and a TGI (NCI-H226; read-out: TGI) of 0.696 µM. The GI50 (NCI-H226; read-out: pGI50 (converted)) was 0.245 µM, the CC50 (NCI-H226; [4]) was 2.57 µM and the TGI (NCI-H226; read-out: pTGI (converted)) was 0.692 µM. The inhibition of growth at 10 µM (IGROV-1 [1]) was no more than 32%, the GI50 (HL-60(TB); read-out: GI50) was 0.862 µM and the CC50 (HL-60(TB); [3]) was greater than 100 µM. For the same compound, the TGI (HL-60(TB); read-out: TGI) was 5.93 µM, the GI50 (HL-60(TB); read-out: pGI50 (converted)) was 0.871 µM and the CC50 (HL-60(TB); [4]) was greater than 100 µM. The TGI (HL-60(TB); read-out: pTGI (converted)) was 5.89 µM, the GI50 (IGROV-1 [2]; read-out: GI50) was 1.31 µM and the TGI (IGROV-1 [2]; read-out: TGI) was 3.51 µM. It also gave a GI50 (IGROV-1 [2]; read-out: pGI50 (converted)) of 1.32 µM, a TGI (IGROV-1 [2]; read-out: pTGI (converted)) of 3.47 µM and a GI50 (M14; read-out: GI50) of 0.596 µM. The TGI (M14; read-out: TGI) was 2.45 µM, the GI50 (M14; read-out: pGI50 (converted)) was 0.603 µM and the TGI (M14; read-out: pTGI (converted)) was 2.45 µM. It also gave a GI50 (PC-3; read-out: GI50) of 0.695 µM, an LC50 (concentration killing 50% of cells) (PC-3; read-out: LC50) greater than 100 µM and a TGI (PC-3; read-out: TGI) of 3.9 µM. The GI50 (PC-3; read-out: pGI50 (converted)) was 0.692 µM, the LC50 (concentration killing 50% of cells) (PC-3; read-out: pLC50 (converted)) was greater than 100 µM and the TGI (PC-3; read-out: pTGI (converted)) was 3.89 µM. It also gave a GI50 (CCRF-CEM; read-out: GI50) of 0.265 µM, a CC50 (CCRF-CEM; [3]) greater than 100 µM and a TGI (CCRF-CEM; read-out: TGI) of 0.974 µM. The GI50 (CCRF-CEM; read-out: pGI50 (converted)) was 0.263 µM, the CC50 (CCRF-CEM; [4]) was greater than 100 µM and the TGI (CCRF-CEM; read-out: pTGI (converted)) was 0.977 µM.
